Screening data (PubChem BioAssay)
CHRM5 PAM: human M5 muscarinic receptor positive allosteric modulators, primary screen, CHO-K1 cells, Fluo-8 calcium fluorescence; CHO-K1 hM5, ACh EC20 PAM; 0% = ACh EC20, 100% = ACh EC100; activation, % at 3 µM; 360,000 compounds, 0.3% hits; AID 624038, 2012;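 active = activation above the run cutoff, the mean activation of all test compounds plus 3 SD, cut at about 18% in these data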
Target sequence (P08912 whole entry, looked up): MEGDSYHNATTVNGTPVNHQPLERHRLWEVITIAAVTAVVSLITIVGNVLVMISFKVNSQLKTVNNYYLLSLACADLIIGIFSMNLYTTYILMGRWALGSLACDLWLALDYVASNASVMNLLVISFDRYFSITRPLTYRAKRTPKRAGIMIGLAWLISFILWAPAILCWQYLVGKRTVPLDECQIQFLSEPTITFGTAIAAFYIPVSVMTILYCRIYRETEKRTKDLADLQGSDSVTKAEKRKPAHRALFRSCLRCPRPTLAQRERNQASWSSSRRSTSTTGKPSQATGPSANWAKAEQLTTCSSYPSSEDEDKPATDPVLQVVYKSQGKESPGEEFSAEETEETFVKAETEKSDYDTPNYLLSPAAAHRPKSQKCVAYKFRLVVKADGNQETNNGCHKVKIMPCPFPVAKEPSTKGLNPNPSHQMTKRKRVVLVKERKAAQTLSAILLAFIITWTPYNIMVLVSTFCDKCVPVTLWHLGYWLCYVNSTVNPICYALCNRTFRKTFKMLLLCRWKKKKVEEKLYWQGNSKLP
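system = human M5 receptor in CHO-K1 cells | reagent = EC20 acetylcholine as agonist stimulus | compound dosing = single-point, 3 µM nominal | incubation = Fluo-8 loading 80 min at 37 °C plus 30 min room temperature | detection = Fluo-8 calcium dye fluorescence, kinetic read | benchmarks = low control EC20 acetylcholine (0%), high control EC100 acetylcholine (100%)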
M5 ag: human M5 muscarinic receptor agonists, primary screen, CHO-K1 cells, Fluo-8 calcium fluorescence; Muscarinic acetylcholine receptor M5 (Homo sapiens), P08912; CHO-K1 hM5 cells; 0% DMSO wells, 100% maximal acetylcholine response; activation, % at 3 µM; 360,000 compounds, 0.19% hits; AID 624037, 2012;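 active = activation above the run's mean over test compounds plus 3 SD, cut at about 23% in these data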;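 note: signal is peak over basal fluorescence ratio across the kinetic read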
M4 ag: human M4 muscarinic receptor agonists, primary screen, CHO-K1 cells, Fluo-8 calcium fluorescence; Muscarinic acetylcholine receptor M4 (Homo sapiens), P08173; CHO-K1 hM4/Gqi5; vehicle 0%, full acetylcholine response 100%; activation, % at 3 µM; 360,000 compounds, 0.14% hits; AID 624127, 2012;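 active = activation above the run mean over all test wells plus 3 SD, cut at about 32% in these data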;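 note: peak over basal fluorescence ratio per well then scaled between controls; 0% = DMSO wells and 100% = acetylcholine at EC100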
CHRM5 antagonist: human M5 muscarinic receptor antagonists, primary screen, CHO cells, Fluo-8 calcium fluorescence. CHO-hM5 cells, ACh EC80. inhibition, % at 3 µM. Muscarinic acetylcholine receptor M5 (Homo sapiens), P08912. 360,000 compounds, 0.59% hits;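 active = inhibition above a per-plate cutoff, the mean of that plate's test compounds plus 3 SD, cut at about 27% in these data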;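 note: 0% = acetylcholine EC80 with DMSO and 100% = DMSO without agonist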
CHRM4 PAM: human M4 muscarinic receptor positive allosteric modulators, primary screen, CHO-K1 cells, Fluo-8 calcium fluorescence. Muscarinic acetylcholine receptor M4 (Homo sapiens), P08173. CHO-K1 hM4/Gqi5, ACh EC20; 0% = ACh EC20, 100% = maximal ACh. activation, % at 3 µM. 360,000 compounds, 0.4% hits;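 active = activation above its plate's cutoff, the mean activation of sample wells plus 3 SD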
M4 antag: human M4 muscarinic receptor antagonists, primary screen, CHO cells, Fluo-8 calcium fluorescence; Muscarinic acetylcholine receptor M4 (Homo sapiens), P08173; CHO-hM4 cells, ACh EC80; inhibition, % at 3 µM; 360,000 compounds, 0.73% hits; AID 624125, 2012;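 active = inhibition above its plate's cutoff, the mean inhibition of sample wells plus 3 SD, cut at about 27% in these data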;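 note: 0% = acetylcholine EC80 with DMSO and 100% = DMSO without agonist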
* = called active by the depositor; + = active, no number. Only some compounds are listed: those with a hit (about 1.9% of all), similar ones and a draw of the others.

SMILES | CHRM5 PAM | M5 ag | M4 ag | CHRM5 antagonist | CHRM4 PAM | M4 antag
COc1ccc2c(CN(Cc3ccccc3)Cc3ccccc3)cc(=O)oc2c1 | -1.9 | 0.7 | 0.0 | -3.3 | -5.0 | -18.9
COc1ccc(C2C(C#N)=C(N)Oc3cc(O)ccc32)cc1C (stereo unspecified) | -6.3 | 24.5* | 4.8 | 7.3 | 0.6 | -5.4
Cc1nc(Cl)sc1C(=O)O | 0.6 | -1.8 | 1.2 | -3.5 | 33.8* | 6.0
Cc1ccc(C(=O)N2CCN(c3ccccn3)CC2)cc1Cl | -0.7 | -0.8 | 4.4 | 7.4 | -1.1 | -10.7
CC1CCN(CCCCOc2ccc(C(C)(C)C)cc2)CC1 | -11.2 | -0.4 | 9.4 | 7.8 | -19.8 | 29.7*
CCOc1ccc(NC(=O)Nc2cc(OCC(F)(F)F)cc(OCC(F)(F)F)c2)cc1 | -14.9 | 1.3 | 9.7 | 28.0* | -9.2 | 8.6
CCOC(=O)CSc1nnc(CNC(=O)c2cccc(C)c2)n1C | 3.0 | 0.1 | 3.0 | 1.7 | 15.2 | 4.1
Cc1ccc(S(=O)(=O)c2cccc(S(=O)(=O)N3CCCC3)c2)cc1S(=O)(=O)N1CCCC1 | -15.6 | -5.4 | 8.8 | 17.3 | -32.6 | 81.4*
CC(=O)C[C@@H](O)CC(=O)[C@H]1OC(=O)CC/C=C\Cc2ccccc21 | -9.4 | -0.2 | 0.5 | 17.6 | 4.5 | 5.2
COc1ccc(OC)c(/C=C/C(=O)c2ccc3c(c2)OCCO3)c1 | -9.5 | -7.8 | 0.4 | 12.7 | 2.9 | 11.8
Cc1ccc(C(=O)c2coc3c2C(=O)C(=O)c2ccccc2-3)cc1 | -14.7 | -4.1 | 4.3 | 35.7* | 1.8 | -3.9
O=C(Nc1ccccc1Br)c1ccc(N2CCCC2=O)cc1 | 4.6 | 0.2 | 1.6 | 0.3 | 5.7 | -10.3
Cc1cc(C)c(C)c(S(=O)(=O)N2CCN(C(=O)c3cc(S(=O)(=O)N4CCOCC4)ccc3F)CC2)c1C | -15.1 | -0.7 | 10.7 | 11.0 | -5.7 | 9.9
COc1ccc(N2CCN(C(=O)C(=O)c3cc(OC)c(OC)c(OC)c3)CC2)cc1 | -7.2 | 0.9 | 4.5 | 12.9 | 0.7 | -14.0
c1ccc(-c2cc(-c3nc4ccccc4[nH]3)c3ccccc3n2)cc1 | -18.2 | 0.0 | 12.4 | 28.6* | -17.1 | 24.1
C=CCn1nc(-c2ccccc2)cc1C(=O)OCC | 21.5* | 5.2 | -2.0 | -5.0 | 18.7 | -12.8
CN(C)CCN1C(=O)C(=O)/C(=C(/O)c2ccc(F)cc2)C1c1ccccc1F (stereo unspecified) | -7.4 | -2.5 | -0.7 | 29.4* | -15.9 | 13.6
CCn1cc(C(=O)NCCCN2CC(C)CC(C)C2)c(=O)c2cc(S(=O)(=O)N(C)C3CCCCC3)ccc21 (stereo unspecified) | 0.5 | -9.8 | 0.2 | 0.6 | -14.1 | 33.3*
Cc1cc(C)nc(NS(=O)(=O)c2ccc(NC(=O)C3CC3)cc2)n1 | 0.2 | -1.1 | 0.5 | 6.9 | 3.3 | -12.8
CNc1ccc(Br)cc(C(=O)/C=C/c2ccc(OC)cc2OC)c1=O | -4.7 | 1.3 | -0.1 | -6.5 | 2.6 | -12.9
CCC(C)NC(=O)[C@@H]1CSC2c3ccccc3C(=O)N21 (stereo partly specified) | 4.2 | -3.4 | 0.3 | -1.1 | 0.6 | 8.6
Cc1ccc(NC(=O)CCNC(=O)c2ccccc2Cl)nc1 | -1.1 | -1.7 | 1.0 | -1.9 | -2.8 | 3.1
Cc1nc2c(OCCC3CCCCC3)cccn2c1N(C)C(=O)CCC1CCCC1 | -8.5 | -2.8 | 0.6 | 4.4 | -3.5 | 3.9
O=C1C=CC(=Nc2ccc(F)cc2)O1 | 22.2* | -1.5 | 1.9 | -10.7 | 9.3 | -20.9
O=C1N=c2ccccc2=C1c1c(O)[nH]c2c(C(F)(F)F)cccc12 | 1.6 | 2.5 | 0.7 | 3.8 | -10.3 | 8.8
COc1ccc(C(=O)NCCN2CCOCC2)cc1[N+](=O)[O-] | -2.4 | -4.7 | -0.1 | 5.9 | 4.5 | -11.0
CN(C)C(C)(C)/C=C/C(O)(c1ccccc1)c1ccccc1 | -30.1 | -19.9 | 6.6 | 63.5* | -16.1 | 70.5*
